Measured values: ChEMBL document CHEMBL2384971, “Bioactive limonoid and triterpenoid constituents of Turraea pubescens” (J Nat Prod, 2013)

Legend:
RAW264.7 [1] = assay: Cytotoxicity against mouse RAW264.7 cells at 50 uM by MTT assay; assay type: cell-based; settings: raw264.7, 50 µM
Artemia salina [2] = assay: Toxicity in brine shrimp larva assessed as corrected mortality at 100 ppm after 24 hrs by microscopic analysis relative to control; assay type: functional
Procedure, shortened: (§1)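 Artemia salina larvae tested by a microwell method. Corrected mortality was derived from treatment-group mortality (Mt) against vehicle-control-group mortality (Mc).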

RAW264.7 [3] = assay: Antiinflammatory activity against LPS-stimulated mouse RAW264.7 cells assessed as inhibition of NO production after 18 hrs by Griess method; assay type: functional, cell-based; settings: RAW264.7, 18 h
Procedure, shortened: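 RAW 264.7 murine macrophages were seeded at 2 × 10^5 cells/well in RPMI 1640 with 10% FBS at 37 °C under 5% CO2 and preincubated for 24 h. Cells were then exposed for 18 h to serial dilutions (top concentration 25 μM; DMSO solutions diluted in medium) plus 1 μg/mL LPS. Supernatants were mixed with Griess reagents A and B in triplicate and read at 570 nm after 5 min.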

HL-60 = assay: Cytotoxicity against human HL60 cells by MTT assay; assay type: functional, cell-based
Artemia salina [4] = assay: Toxicity in brine shrimp larva assessed as corrected mortality at 10 ppm after 24 hrs by microscopic analysis relative to control; assay type: functional; procedure, shortened: as §1
Artemia salina [5] = assay: Toxicity in brine shrimp larva assessed as corrected mortality at 50 ppm after 24 hrs by microscopic analysis relative to control; assay type: functional; procedure, shortened: as §1

Row | Structure (SMILES) | Activity (RAW264.7 [1]) | mortality at 100 ppm (Artemia salina [2]) | IC50 (RAW264.7 [3]) | IC50 (HL-60) | mortality at 10 ppm (Artemia salina [4]) | mortality at 50 ppm (Artemia salina [5])
1 | C=C1[C@@H]([C@@]2(C)C=CC(=O)C(C)(C)[C@@H]2CC(=O)OC)[C@@H](OC(C)=O)[C@H](OC(C)=O)[C@@]2(C)[C@H](C3=CC(O)OC3=O)C[C@H]3O[C@]132 (some centres not stated) | Non-toxic | < 50% | > 20 µM | < 10 µM | – | –
2 | C=C1[C@@H]([C@@]2(C)[C@H](OC(C)=O)CC(=O)C(C)(C)[C@@H]2CC(=O)OC)[C@@H](OC(C)=O)[C@H](OC(=O)C(C)C)[C@@]2(C)[C@H](c3ccoc3)C[C@H]3O[C@]132 | Non-toxic | 81.7% | > 20 µM | < 10 µM | 60.8% | 61.8%
3 | C=C1[C@@H]([C@@]2(C)C=CC(=O)C(C)(C)[C@@H]2CC(=O)OC)[C@@H](OC(C)=O)[C@H](OC(=O)C(C)C)[C@@]2(C)[C@H](c3ccoc3)C[C@H]3O[C@]132 | Non-toxic | – | > 20 µM | < 10 µM | – | –
4 | C=C1[C@@H]([C@@]2(C)C=CC(=O)C(C)(C)[C@@H]2CC(=O)OC)[C@@H](OC(C)=O)[C@H](OC(=O)C(C)CC)[C@@]2(C)[C@H](c3ccoc3)C[C@H]3O[C@]132 (some centres not stated) | Non-toxic | – | > 20 µM | < 10 µM | – | –
5 | CCC(=O)O[C@@H]1C[C@H](OC(C)=O)[C@@]2(C)[C@@H]([C@@H](O)[C@@H](OC(C)=O)[C@@]3(C)C4=CC[C@@H](c5ccoc5)[C@]4(C)CC[C@@H]32)C1(C)C | Non-toxic | – | > 20 µM | < 10 µM | – | –
6 | C/C=C(\C)C(=O)O[C@H]1C[C@@H](OC(=O)CC)[C@@]2(C(=O)OC)CO[C@H]3[C@H]4O[C@]5(C)[C@H]6C[C@H](OC7OC=C[C@@]76O)[C@]5(O)[C@@]4(C)C4[C@]1(CO[C@]4(O)C(=O)OC)[C@@H]32 (some centres not stated) | Non-toxic | – | > 20 µM | < 10 µM | – | –
7 | C/C=C(\C)C(=O)O[C@H]1C[C@@H](OC(=O)CC)[C@@]2(C(=O)OC)CO[C@H]3[C@@H](O)[C@@](C)(C45OC4(C)C4C[C@H]5O[C@@H]5OC=CC45O)C4[C@]1(CO[C@]4(O)C(=O)OC)[C@@H]32 (some centres not stated) | Non-toxic | – | > 20 µM | < 10 µM | – | –
8 | CO[C@H]1O[C@@H]([C@@H]2OC2(C)C)C[C@H]1[C@@H]1CC=C2[C@]3(C)[C@H](O)C[C@H]4C(C)(C)C(=O)C=C[C@]4(C)[C@H]3CC[C@]21C | Non-toxic | – | 17.4 µM | < 10 µM | – | –
9 | CO[C@@H]1O[C@@H]([C@@H]2OC2(C)C)C[C@H]1[C@@H]1CCC2[C@]3(C)[C@H](O)C[C@H]4C(C)(C)C(=O)C=C[C@]4(C)[C@H]3CC[C@]21C (some centres not stated) | Non-toxic | – | > 20 µM | < 10 µM | – | –
10 | CC(=O)O[C@@H]1C[C@H]2C(C)(C)C(=O)C=C[C@]2(C)[C@H]2CC[C@]3(C)C(=CC[C@H]3[C@H]3COC(C)(C)[C@@H](O)[C@H](O)C3)[C@@]21C | Non-toxic | 69.8% | > 20 µM | < 10 µM | 0% | 6.7%
11 | CC(=O)O[C@H]1C[C@@H]2[C@@]3(C)C=CC(=O)C(C)(C)[C@@H]3C[C@@H](O)[C@@]2(C)C2=CC[C@@H](c3ccoc3)[C@@]21C | Non-toxic | 85% | 11.9 µM | < 10 µM | 20.6% | 83.5%
12 | CCC(=O)O[C@@H]1C[C@H](OC(C)=O)[C@@]2(C)[C@H]3[C@@H](OC[C@]13C)[C@@H](O)[C@@]1(C)C3=CC[C@@H](c4ccoc4)[C@]3(C)CC[C@@H]12 | Non-toxic | 75.6% | 18.5 µM | < 10 µM | 0% | 36.3%
13 | C=C1[C@@H]([C@@]2(C)C=CC(=O)C(C)(C)[C@@H]2CC(=O)OC)[C@@H](OC(C)=O)[C@H](OC(C)=O)[C@@]2(C)[C@H](c3ccoc3)C[C@H]3O[C@]132 | Non-toxic | < 50% | > 20 µM | < 10 µM | – | –
14 | C[C@@H](C[C@@H](O)[C@H](O)C(C)(C)O)[C@@H]1CC[C@]2(C)C3=CC[C@H]4C(C)(C)[C@@H](O)CC[C@]4(C)[C@H]3CC[C@@]12C | Non-toxic | – | > 20 µM | < 10 µM | – | –
15 | C/C=C(\C)C(=O)O[C@H]1C[C@@H](OC(C)=O)[C@@]2(C(=O)OC)CO[C@H]3[C@@H](O)[C@@](C)([C@]45O[C@@]4(C)[C@@H]4C[C@H]5O[C@@H]5OC=C[C@@]54O)[C@H]4[C@]1(CO[C@]4(O)C(=O)OC)[C@@H]32 [AZADIRACHTIN A] | Non-toxic | 81.7% | > 20 µM | < 10 µM | 12.5% | 59.6%
16 | C[C@@H](C[C@@H](O)[C@@H]1OC1(C)C)[C@@H]1CC[C@]2(C)C3=CC[C@H]4C(C)(C)[C@@H](O)CC[C@]4(C)[C@H]3CC[C@@]12C [DIHYDRONILOTICIN] | Non-toxic | – | > 20 µM | < 10 µM | – | –
17 | CC(=O)O[C@H]1C[C@@H]2[C@@]3(C)CCC(=O)C(C)(C)[C@@H]3C[C@@H](O)[C@@]2(C)C2=CC[C@@H](c3ccoc3)[C@@]21C [MZIKONONE] | Non-toxic | 76.4% | > 20 µM | < 10 µM | 0% | 36.9%
18 | CC(=O)O[C@@H]1[C@H](O)[C@H]2C(C)(C)C(=O)C=C[C@]2(C)[C@H]2CC[C@]3(C)C(=CC[C@H]3c3ccoc3)[C@]12C [NIMONOL] | Non-toxic | – | > 20 µM | < 10 µM | – | –
19 | C=C1C2=CC[C@H](c3ccoc3)[C@]2(C)[C@@H](OC(C)=O)[C@H](OC(C)=O)[C@@H]1[C@@]1(C)C=CC(=O)C(C)(C)[C@@H]1CC(=O)OC [TURRAFLORIN A] | Non-toxic | < 50% | 15.4 µM | < 10 µM | – | –
20 | C=C1[C@@H]([C@@]2(C)C=CC(=O)C(C)(C)[C@@H]2CC(=O)OC)[C@@H](OC(C)=O)[C@H](OC(=O)C(C)C)[C@@]2(C)[C@H](C(=O)O)C[C@H]3O[C@]132 [TURRAPUBESIC ACID B] | Non-toxic | – | > 20 µM | < 10 µM | – | –
21 | C=C1[C@@H]([C@@]2(C)C=CC(=O)C(C)(C)[C@@H]2CC(=O)OC)[C@@H](OC(C)=O)[C@H](OC(=O)Cc2ccccc2)[C@@]2(C)[C@H](C3=CC(=O)OC3O)C[C@H]3O[C@]132 (some centres not stated) [TURRAPUBESIN E] | Non-toxic | < 50% | > 20 µM | < 10 µM | – | –
22 | C=C1[C@@H]([C@@]2(C)[C@H](OC(C)=O)CC(=O)C(C)(C)[C@@H]2CC(=O)OC)[C@@H](OC(C)=O)[C@H](OC(C)=O)[C@@]2(C)[C@H](c3ccoc3)C[C@H]3O[C@]132 [TURRAPUBIN A] | Non-toxic | 54.7% | > 20 µM | < 10 µM | 0% | 0.8%
23 | C=C1[C@@H]2[C@@H](O[C@H]3CC(=O)C(C)(C)[C@H](CC(=O)OC)[C@]32C)[C@H](OC(C)=O)[C@@]2(C)[C@H](c3ccoc3)C[C@H]3O[C@]132 [TURRAPUBIN D] | Non-toxic | – | > 20 µM | < 10 µM | – | –
24 | C=C1[C@@H]([C@@]2(C)C=CC(=O)C(C)(C)[C@@H]2CC(=O)OC)[C@@H](OC(C)=O)[C@H](O)[C@@]2(C)[C@H](c3ccoc3)C[C@H]3O[C@]132 [TURRAPUBIN E] | Non-toxic | < 50% | > 20 µM | < 10 µM | – | –
25 | C=C1[C@@H]([C@@]2(C)C=CC(=O)C(C)(C)[C@@H]2CC(=O)OC)[C@@H](OC(C)=O)[C@H](OC(=O)C(C)C)[C@@]2(C)[C@H](C3=CC(O)OC3=O)C[C@H]3O[C@]132 (some centres not stated) [TURRAPUBIN H] | Non-toxic | < 50% | > 20 µM | < 10 µM | – | –
